In ChEMBL document CHEMBL4689842, “EUbOPEN Chemogenomics Library wave 1” (2021):

System: HEK-293T
Test: Multiplex assay against HEK293T;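 for Population Tubulin-Different-Phenotype (%): share of the cells with healthy nuclei that show this phenotype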
Assay type: toxicity, cell-based
Details: human
In short: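 Cells were classed with CellPathfinder machine-learning gating, first as Hoechst high-intensity objects or normal cells, then (normal cells) as healthy, pyknosed or fragmented nuclei, and finally (pyknosed cells) as mitotic or apoptotic. Staining of live cells at seeding used Hoechst33342, BioTracker Green Microtubule Cytoskeleton Dye, MitoTracker Red and Annexin V Alexa Fluor 680, with imaging on a CQ1 microscope at 37°C and 5% CO2 after compound addition. Tubulin, mitochondrial-mass and membrane-permeability phenotypes are per cents of healthy-nucleus cells.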

[1] = 12 h, 1 µM, compound concentration 1 uM, replicate 1
[2] = 12 h, 1 µM, compound concentration 1 uM, replicate 2
[3] = 12 h, 10 µM, compound concentration 10 uM, replicate 1
[4] = 12 h, 10 µM, compound concentration 10 uM, replicate 2
[5] = 24 h, 1 µM, compound concentration 1 uM, replicate 1
[6] = 24 h, 1 µM, compound concentration 1 uM, replicate 2
[7] = 24 h, 10 µM, compound concentration 10 uM, replicate 1
[8] = 24 h, 10 µM, compound concentration 10 uM, replicate 2
[9] = 48 h, 1 µM, compound concentration 1 uM, replicate 1
[10] = 48 h, 1 µM, compound concentration 1 uM, replicate 2
[11] = 48 h, 10 µM, compound concentration 10 uM, replicate 1
[12] = 48 h, 10 µM, compound concentration 10 uM, replicate 2

SMILES: CCCc1cc(C)[nH]c(=O)c1CNC(=O)c1cc(-c2ccc(N3CCN(C(C)C)CC3)nc2)cc2c1cnn2C(C)C
- Population Apoptotic (%) [1]: 63%
- Population Fragmented Nuclei (%) [1]: 13%
- Population Healthy Nuclei (%) [1]: 25%
- Population Hoechst High Intensity Objects (%) [1]: 13%
- Population Membrane Permeable-Phenotype (%) [1]: 9%
- Population Mitochondria Different-Phenotype (%) [1]: 97%
- Population Mitotic Cells (%) [1]: 36%
- Population Normal (%) [1]: 86%
- Population Pyknosed Nuclei (%) [1]: 60%
- Population Tubulin-Different-Phenotype (%) [1]: 86%
- Total Cell Count [1]: 193
- Population Apoptotic (%) [2]: 51%
- Population Fragmented Nuclei (%) [2]: 4%
- Population Healthy Nuclei (%) [2]: 27%
- Population Hoechst High Intensity Objects (%) [2]: 3%
- Population Membrane Permeable-Phenotype (%) [2]: 3%
- Population Mitochondria Different-Phenotype (%) [2]: 87%
- Population Mitotic Cells (%) [2]: 48%
- Population Normal (%) [2]: 96%
- Population Pyknosed Nuclei (%) [2]: 67%
- Population Tubulin-Different-Phenotype (%) [2]: 94%
- Total Cell Count [2]: 200
- Population Apoptotic (%) [3]: 94%
- Population Fragmented Nuclei (%) [3]: 9%
- Population Healthy Nuclei (%) [3]: 20%
- Population Hoechst High Intensity Objects (%) [3]: 20%
- Population Membrane Permeable-Phenotype (%) [3]: 2%
- Population Mitochondria Different-Phenotype (%) [3]: 97%
- Population Mitotic Cells (%) [3]: 5%
- Population Normal (%) [3]: 79%
- Population Pyknosed Nuclei (%) [3]: 69%
- Population Tubulin-Different-Phenotype (%) [3]: 89%
- Total Cell Count [3]: 231
- Population Apoptotic (%) [4]: 96%
- Population Fragmented Nuclei (%) [4]: 5%
- Population Healthy Nuclei (%) [4]: 12%
- Population Hoechst High Intensity Objects (%) [4]: 8%
- Population Membrane Permeable-Phenotype (%) [4]: 11%
- Population Mitochondria Different-Phenotype (%) [4]: 94%
- Population Mitotic Cells (%) [4]: 3%
- Population Normal (%) [4]: 91%
- Population Pyknosed Nuclei (%) [4]: 82%
- Population Tubulin-Different-Phenotype (%) [4]: 100%
- Total Cell Count [4]: 151
- Population Apoptotic (%) [5]: 79%
- Population Fragmented Nuclei (%) [5]: 11%
- Population Healthy Nuclei (%) [5]: 26%
- Population Hoechst High Intensity Objects (%) [5]: 17%
- Population Membrane Permeable-Phenotype (%) [5]: 4%
- Population Mitochondria Different-Phenotype (%) [5]: 97%
- Population Mitotic Cells (%) [5]: 20%
- Population Normal (%) [5]: 82%
- Population Pyknosed Nuclei (%) [5]: 62%
- Population Tubulin-Different-Phenotype (%) [5]: 97%
- Total Cell Count [5]: 190
- Population Apoptotic (%) [6]: 57%
- Population Fragmented Nuclei (%) [6]: 2%
- Population Healthy Nuclei (%) [6]: 52%
- Population Hoechst High Intensity Objects (%) [6]: 3%
- Population Membrane Permeable-Phenotype (%) [6]: 6%
- Population Mitochondria Different-Phenotype (%) [6]: 94%
- Population Mitotic Cells (%) [6]: 42%
- Population Normal (%) [6]: 96%
- Population Pyknosed Nuclei (%) [6]: 45%
- Population Tubulin-Different-Phenotype (%) [6]: 94%
- Total Cell Count [6]: 239
- Population Apoptotic (%) [7]: 91%
- Population Fragmented Nuclei (%) [7]: 15%
- Population Healthy Nuclei (%) [7]: 16%
- Population Hoechst High Intensity Objects (%) [7]: 19%
- Population Mitochondria Different-Phenotype (%) [7]: 96%
- Population Mitotic Cells (%) [7]: 8%
- Population Normal (%) [7]: 80%
- Population Pyknosed Nuclei (%) [7]: 68%
- Population Tubulin-Different-Phenotype (%) [7]: 77%
- Total Cell Count [7]: 236
- Population Apoptotic (%) [8]: 98%
- Population Fragmented Nuclei (%) [8]: 4%
- Population Healthy Nuclei (%) [8]: 20%
- Population Hoechst High Intensity Objects (%) [8]: 14%
- Population Membrane Permeable-Phenotype (%) [8]: 3%
- Population Mitochondria Different-Phenotype (%) [8]: 100%
- Population Mitotic Cells (%) [8]: 1%
- Population Normal (%) [8]: 85%
- Population Pyknosed Nuclei (%) [8]: 74%
- Population Tubulin-Different-Phenotype (%) [8]: 81%
- Total Cell Count [8]: 151
- Population Apoptotic (%) [9]: 75%
- Population Fragmented Nuclei (%) [9]: 19%
- Population Healthy Nuclei (%) [9]: 46%
- Population Hoechst High Intensity Objects (%) [9]: 9%
- Population Membrane Permeable-Phenotype (%) [9]: 0%
- Population Mitochondria Different-Phenotype (%) [9]: 96%
- Population Mitotic Cells (%) [9]: 24%
- Population Normal (%) [9]: 90%
- Population Pyknosed Nuclei (%) [9]: 33%
- Population Tubulin-Different-Phenotype (%) [9]: 86%
- Total Cell Count [9]: 241
- Population Apoptotic (%) [10]: 69%
- Population Fragmented Nuclei (%) [10]: 6%
- Population Healthy Nuclei (%) [10]: 68%
- Population Hoechst High Intensity Objects (%) [10]: 2%
- Population Membrane Permeable-Phenotype (%) [10]: 1%
- Population Mitochondria Different-Phenotype (%) [10]: 77%
- Population Mitotic Cells (%) [10]: 30%
- Population Normal (%) [10]: 97%
- Population Pyknosed Nuclei (%) [10]: 25%
- Population Tubulin-Different-Phenotype (%) [10]: 91%
- Total Cell Count [10]: 327
- Population Apoptotic (%) [11]: 95%
- Population Fragmented Nuclei (%) [11]: 20%
- Population Healthy Nuclei (%) [11]: 10%
- Population Hoechst High Intensity Objects (%) [11]: 28%
- Population Membrane Permeable-Phenotype (%) [11]: 5%
- Population Mitochondria Different-Phenotype (%) [11]: 94%
- Population Mitotic Cells (%) [11]: 4%
- Population Normal (%) [11]: 71%
- Population Pyknosed Nuclei (%) [11]: 68%
- Population Tubulin-Different-Phenotype (%) [11]: 61%
- Total Cell Count [11]: 241
- Population Apoptotic (%) [12]: 98%
- Population Fragmented Nuclei (%) [12]: 5%
- Population Healthy Nuclei (%) [12]: 31%
- Population Hoechst High Intensity Objects (%) [12]: 27%
- Population Membrane Permeable-Phenotype (%) [12]: 2%
- Population Mitochondria Different-Phenotype (%) [12]: 100%
- Population Mitotic Cells (%) [12]: 1%
- Population Normal (%) [12]: 72%
- Population Pyknosed Nuclei (%) [12]: 62%
- Population Tubulin-Different-Phenotype (%) [12]: 55%
- Total Cell Count [12]: 148

SMILES: NC(=O)c1ccc2nc(-c3ccc(C4(N)CCC4)cc3)c(-c3ccccc3)n2n1 [BAY-1125976]
- Population Apoptotic (%) [1]: 22%
- Population Healthy Nuclei (%) [1]: 67%
- Population Hoechst High Intensity Objects (%) [1]: 16%
- Population Mitochondria Different-Phenotype (%) [1]: 12%
- Population Mitotic Cells (%) [1]: 77%
- Population Normal (%) [1]: 83%
- Population Pyknosed Nuclei (%) [1]: 17%
- Population Tubulin-Different-Phenotype (%) [1]: 26%
- Total Cell Count [1]: 688
- Population Apoptotic (%) [2]: 10%
- Population Fragmented Nuclei (%) [2]: 4%
- Population Healthy Nuclei (%) [2]: 87%
- Population Hoechst High Intensity Objects (%) [2]: 4%
- Population Mitochondria Different-Phenotype (%) [2]: 17%
- Population Mitotic Cells (%) [2]: 89%
- Population Normal (%) [2]: 95%
- Population Tubulin-Different-Phenotype (%) [2]: 38%
- Total Cell Count [2]: 1223
- Population Apoptotic (%) [3]: 19%
- Population Fragmented Nuclei (%) [3]: 17%
- Population Healthy Nuclei (%) [3]: 62%
- Population Hoechst High Intensity Objects (%) [3]: 15%
- Population Mitochondria Different-Phenotype (%) [3]: 5%
- Population Mitotic Cells (%) [3]: 80%
- Population Normal (%) [3]: 84%
- Population Pyknosed Nuclei (%) [3]: 19%
- Population Tubulin-Different-Phenotype (%) [3]: 5%
- Total Cell Count [3]: 611
- Population Apoptotic (%) [4]: 12%
- Population Fragmented Nuclei (%) [4]: 7%
- Population Healthy Nuclei (%) [4]: 87%
- Population Hoechst High Intensity Objects (%) [4]: 2%
- Population Mitochondria Different-Phenotype (%) [4]: 8%
- Population Mitotic Cells (%) [4]: 87%
- Population Normal (%) [4]: 97%
- Population Pyknosed Nuclei (%) [4]: 4%
- Total Cell Count [4]: 1764
- Population Apoptotic (%) [5]: 32%
- Population Hoechst High Intensity Objects (%) [5]: 15%
- Population Mitochondria Different-Phenotype (%) [5]: 9%
- Population Mitotic Cells (%) [5]: 67%
- Population Normal (%) [5]: 84%
- Population Pyknosed Nuclei (%) [5]: 10%
- Population Tubulin-Different-Phenotype (%) [5]: 44%
- Total Cell Count [5]: 691
- Population Apoptotic (%) [6]: 10%
- Population Fragmented Nuclei (%) [6]: 19%
- Population Healthy Nuclei (%) [6]: 76%
- Population Hoechst High Intensity Objects (%) [6]: 4%
- Population Mitochondria Different-Phenotype (%) [6]: 5%
- Population Mitotic Cells (%) [6]: 89%
- Population Normal (%) [6]: 95%
- Population Pyknosed Nuclei (%) [6]: 3%
- Population Tubulin-Different-Phenotype (%) [6]: 42%
- Total Cell Count [6]: 1875
- Population Apoptotic (%) [7]: 26%
- Population Healthy Nuclei (%) [7]: 77%
- Population Hoechst High Intensity Objects (%) [7]: 11%
- Population Mitochondria Different-Phenotype (%) [7]: 4%
- Population Mitotic Cells (%) [7]: 73%
- Population Normal (%) [7]: 88%
- Population Pyknosed Nuclei (%) [7]: 8%
- Population Tubulin-Different-Phenotype (%) [7]: 8%
- Total Cell Count [7]: 699
- Population Apoptotic (%) [8]: 6%
- Population Fragmented Nuclei (%) [8]: 23%
- Population Healthy Nuclei (%) [8]: 74%
- Population Hoechst High Intensity Objects (%) [8]: 3%
- Population Mitochondria Different-Phenotype (%) [8]: 1%
- Population Mitotic Cells (%) [8]: 93%
- Population Normal (%) [8]: 96%
- Population Pyknosed Nuclei (%) [8]: 2%
- Population Tubulin-Different-Phenotype (%) [8]: 6%
- Total Cell Count [8]: 3086
